We go through 2 compounds from ChEMBL document CHEMBL1123302, “Antagonists of substance P. Further modifications of substance P antagonists obtained by replacing either positions 7, 9 or 7, 8 and 11 of SP with D-amino acid residues” (J Med Chem, 1986).

The structures appear in SMILES notation. A value given as a limit tells only on which side of the number the result lay.

The target in experiment [1] is Substance-P receptor (Cavia porcellus) (UniProt P30547). Description: Antagonistic activity against Substance P(6-11) receptor in guinea pig ileum at concentration of 4.5 uM. The class given is functional, tissue-based. Summed up:
(§1)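 Distal ileum from Dunkin-Hartley guinea pigs (300-350 g, both sexes), held in a 5-mL bath of Krebs solution at 37 °C gassed with 95% O2/5% CO2. Agonist dose-response curves ran on a 3-min cycle with 1-min contact, then washout. Dose ratio = agonist EC50 with antagonist / EC50 alone. At least two preparations per compound; ratios below two were taken as insignificant.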

The target of experiment [2] is Substance-P receptor (Rattus norvegicus) (UniProt P14600). The experiment in a line: Antagonistic activity against Substance P(6-11) receptor in rat spinal cord at concentration of 43 uM.
Substance-P receptor (Rattus norvegicus), sequence (P14600 whole entry, looked up): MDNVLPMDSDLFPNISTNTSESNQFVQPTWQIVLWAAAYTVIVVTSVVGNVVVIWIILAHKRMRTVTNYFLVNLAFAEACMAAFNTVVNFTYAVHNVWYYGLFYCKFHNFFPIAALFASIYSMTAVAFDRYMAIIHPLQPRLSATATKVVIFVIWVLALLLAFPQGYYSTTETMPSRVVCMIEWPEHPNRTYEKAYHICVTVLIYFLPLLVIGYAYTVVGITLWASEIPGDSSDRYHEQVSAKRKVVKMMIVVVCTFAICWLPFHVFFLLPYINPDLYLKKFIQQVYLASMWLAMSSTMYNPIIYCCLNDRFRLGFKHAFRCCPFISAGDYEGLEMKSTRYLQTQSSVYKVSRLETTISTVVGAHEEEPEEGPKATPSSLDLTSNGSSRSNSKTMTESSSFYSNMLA
Experiment [3] shares this target. Description: Antagonistic activity against Substance P receptor in rat spinal cord at concentration of 21 uM.
The target in experiment [4] is T1, Substance-P receptor (Rattus norvegicus, UniProt P14600). The experiment in a line: Compound was evaluated for the histamine releasing activity of the Substance P from isolated rat peritoneal mast cells using the procedure of Fretwell et al. The class given is functional, cell-based. A digest of the protocol:
(§2)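 Histamine release from isolated rat peritoneal mast cells, method of Fretwell et al. Dose-response curves were built over a range of concentrations, and EC50 values were calculated from the curves.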

For experiment [5], the target named is Substance-P receptor (Cavia porcellus) (UniProt P30547). The experiment in a line: Antagonistic activity against Substance P receptor in guinea pig ileum at concentration of 1 uM. The experiment is classed as functional, tissue-based. A digest of the protocol:
as §1

The target of experiment [6] is Substance-P receptor (Rattus norvegicus) (UniProt P14600). Description: Antagonistic activity against Substance P receptor in rat spinal cord at concentration of 43 uM.
For experiment [7] the target is unchanged. Description: Antagonistic activity against Substance P(6-11) receptor in rat spinal cord at concentration of 21 uM.
The target of experiment [8] is Metabotropic glutamate receptor 3 (Rattus norvegicus) (UniProt P31422). The experiment in a line: Antagonistic activity against Glutamate receptor in rat spinal cord at concentration of 21 uM. The class given is functional, tissue-based. A digest of the protocol:
(§3)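 Neonatal rat spinal cord, hemisected sagittally, superfused at 1 mL/min with oxygenated Krebs-Henseleit medium containing 0.5% urethane at room temperature. Agonists were given in 2-mL doses in the superfusate. Antagonist was superfused continuously for at least 15 min before agonist retesting. Read-out was ventral root depolarization (DC potential, ventral root vs cord body), measured as amplitude and area of response.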

The target in experiment [9] is Substance-P receptor (Cavia porcellus) (UniProt P30547). Description: Antagonistic activity against Substance P receptor in guinea pig ileum at concentration of 4.5 uM. The class given is functional, tissue-based. Summed up: as §1
Substance-P receptor (Cavia porcellus), sequence (P30547 whole entry): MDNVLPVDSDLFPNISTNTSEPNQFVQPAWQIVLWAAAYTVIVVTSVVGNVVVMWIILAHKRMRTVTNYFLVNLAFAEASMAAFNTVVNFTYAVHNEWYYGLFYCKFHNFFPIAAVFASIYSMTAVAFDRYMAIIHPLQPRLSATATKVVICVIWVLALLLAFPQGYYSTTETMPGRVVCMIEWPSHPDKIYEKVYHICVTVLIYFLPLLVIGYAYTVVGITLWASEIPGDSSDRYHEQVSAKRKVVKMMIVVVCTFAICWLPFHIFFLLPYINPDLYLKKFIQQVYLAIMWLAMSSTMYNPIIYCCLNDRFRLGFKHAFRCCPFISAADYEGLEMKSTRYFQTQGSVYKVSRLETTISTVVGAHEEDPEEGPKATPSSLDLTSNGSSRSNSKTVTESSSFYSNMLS
For experiment [10] the target is unchanged. Description: Antagonistic activity against Substance P(6-11) receptor in guinea pig ileum at concentration of 1 uM. The experiment is classed as functional, tissue-based. A digest of the protocol: as §1
Experiment [11] shares this target. Description: In vitro inhibition of substance P (6-11) hexapeptide induced contractions of the guinea pig ileum at 10 uM. The experiment is classed as tissue-based. A digest of the protocol: (§4)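 Agonist (SP or SP(6-11)-hexapeptide) dose-response curves on a 3-min cycle with 1-min contact, then washout. Dose ratio = agonist EC50 with antagonist / EC50 alone. At least two preparations per compound; ratios below 2 taken as insignificant.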

For experiment [12] the target is unchanged. The experiment in a line: In vitro inhibition of substance P induced contractions of the guinea pig ileum at 10 uM. The experiment is classed as tissue-based. Summed up:
as §4

Experiment [13] has as its target Metabotropic glutamate receptor 3 (Rattus norvegicus) (UniProt P31422). The experiment in a line: Antagonistic activity against Glutamate receptor in rat spinal cord at concentration of 5 uM. The class given is functional, tissue-based. A digest of the protocol:
as §3

Experiment [14] is described as follows: Antagonistic activity against Glutamate receptor in rat spinal cord at concentration of 50 uM.
For experiment [15], the target named is Substance-P receptor (Cavia porcellus) (UniProt P30547). The experiment in a line: In vitro inhibition of substance P (6-11) hexapeptide induced contractions of the guinea pig ileum at 5 uM. The class given is tissue-based. Summed up: as §4
The target of experiment [16] is Substance-P receptor (Rattus norvegicus) (UniProt P14600). Description: Antagonistic activity against Substance P receptor in rat spinal cord at concentration of 50 uM.
The target is the same in experiment [17]. Description: Antagonistic activity against Substance P(6-11) receptor in rat spinal cord at concentration of 5 uM.
Experiment [18] concerns the target Substance-P receptor (Cavia porcellus) (UniProt P30547). The experiment in a line: In vitro inhibition of substance P induced contractions of the guinea pig ileum at 5 uM. The experiment is classed as tissue-based. Summed up: as §4
Experiment [19] deals with T1, Substance-P receptor. The experiment in a line: Histamine releasing activity of Substance P from isolated rat peritoneal mast cells. The experiment is classed as functional. A digest of the protocol: as §2
Experiment [20] addresses Substance-P receptor (Rattus norvegicus) (UniProt P14600). The experiment in a line: Antagonistic activity against Substance P receptor in rat spinal cord at concentration of 10 uM.
The test system of experiment [21] is muscarinic acetylcholine receptor (Rattus norvegicus). Description: Antagonistic activity against Carbachol receptor in rat spinal cord at concentration of 10 uM.
Experiment [22] deals with Substance-P receptor (Rattus norvegicus) (UniProt P14600). The experiment in a line: Antagonistic activity against Substance P(6-11) receptor in rat spinal cord at concentration of 50 uM.
Experiment [23] addresses Metabotropic glutamate receptor 3 (Rattus norvegicus) (UniProt P31422). Description: Antagonistic activity against Glutamate receptor in rat spinal cord at concentration of 10 uM. The class given is functional, tissue-based. Summed up:
as §3

For experiment [24], the target named is Substance-P receptor (Rattus norvegicus) (UniProt P14600). The experiment in a line: Antagonistic activity against Substance P receptor in rat spinal cord at concentration of 5 uM.
Experiment [25] relates to muscarinic acetylcholine receptor (Rattus norvegicus). Description: Antagonistic activity against Carbachol receptor in rat spinal cord at concentration of 5 uM.
In experiment [26] the target is Substance-P receptor (Rattus norvegicus) (UniProt P14600). The experiment in a line: Antagonistic activity against Substance P(6-11) receptor in rat spinal cord at concentration of 10 uM.

Metabotropic glutamate receptor 3 (Rattus norvegicus), sequence (P31422 23-879 limits assumed): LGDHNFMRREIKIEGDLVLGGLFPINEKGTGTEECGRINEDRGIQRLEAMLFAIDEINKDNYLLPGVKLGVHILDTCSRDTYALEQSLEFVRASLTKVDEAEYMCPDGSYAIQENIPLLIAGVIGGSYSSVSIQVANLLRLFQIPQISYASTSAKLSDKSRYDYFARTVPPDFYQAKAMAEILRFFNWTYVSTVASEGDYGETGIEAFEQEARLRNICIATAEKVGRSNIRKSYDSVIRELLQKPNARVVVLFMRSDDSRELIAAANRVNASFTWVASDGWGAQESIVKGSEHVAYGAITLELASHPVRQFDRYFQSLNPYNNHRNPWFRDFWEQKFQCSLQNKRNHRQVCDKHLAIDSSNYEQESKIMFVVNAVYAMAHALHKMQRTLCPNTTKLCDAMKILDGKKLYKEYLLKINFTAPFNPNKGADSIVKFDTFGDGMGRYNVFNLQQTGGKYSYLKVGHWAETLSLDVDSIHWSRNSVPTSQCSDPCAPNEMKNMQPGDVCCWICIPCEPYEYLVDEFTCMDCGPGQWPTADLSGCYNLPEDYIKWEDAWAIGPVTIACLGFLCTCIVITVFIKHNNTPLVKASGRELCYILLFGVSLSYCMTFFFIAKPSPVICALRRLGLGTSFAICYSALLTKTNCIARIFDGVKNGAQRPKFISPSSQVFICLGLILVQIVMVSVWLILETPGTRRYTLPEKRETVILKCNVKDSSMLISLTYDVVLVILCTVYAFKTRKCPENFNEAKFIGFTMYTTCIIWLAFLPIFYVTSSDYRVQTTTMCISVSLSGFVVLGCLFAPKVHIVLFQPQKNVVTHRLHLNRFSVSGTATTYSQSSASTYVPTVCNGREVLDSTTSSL
T1 sequence (P14600 whole entry): as the sequence (P14600 whole entry, looked up) above

What is called IC50 is the concentration needed to halve the response being measured. On to `COC(=O)[C@H](CCSC)NC(=O)[C@H](CC(C)C)NC(=O)[C@@H](Cc1c[nH]c2ccccc12)NC(=O)[C@H](Cc1ccccc1)NC(=O)[C@@H](Cc1ccccc1)NC(=O)[C@H](CCCCNC(=O)OCc1ccccc1)NC(=O)[C@H](CC(N)=O)NC(=O)[C@@H]1CCCN1C(=O)[C@H](CCCCNC(=O)OCc1ccccc1)NC(=O)[C@@H]1CCCN1C(=O)[C@H](CCCN=C(N)N)NC(=O)OCc1ccccc1`, for which the Activity in experiment [1] came to 10.8 dose ratio; in experiment [5], 5 dose ratio; in experiment [9] it was 11.4 dose ratio; in experiment [10], 9.3 dose ratio. Besides, the Change in amplitude response was -54% in [2]; 17% in experiment [3]; 0% in experiment [6]; -44% in [7]; -15% in [8]. This compound gave an IC50 in experiment [4] of over 500000 nM.

Turning to `COC(=O)[C@H](CCSC)NC(=O)[C@H](CC(C)C)NC(=O)[C@@H](Cc1c[nH]c2ccccc12)NC(=O)[C@H](Cc1ccccc1)NC(=O)[C@@H](Cc1ccccc1)NC(=O)[C@H](CCCN=C(N)N)NC(=O)[C@H](CC(N)=O)NC(=O)C1CCCN1C(=O)[C@H](CCCCNC(=O)OCc1ccccc1)NC(=O)C1CCCN1C(=O)[C@H](CCCN=C(N)N)NC(=O)OCc1ccccc1` (stereo in doubt), the Activity came out at 11.1 dose ratio in experiment [11], 31.1 dose ratio in experiment [12], 3.2 dose ratio in [15] and 14 dose ratio in [18]. For the same compound, the Change in amplitude response in [13] was -3%; in experiment [14], 20%; in [16], -37%; in [17], -73%; in experiment [20] it was 3%; in experiment [21], -51%. In addition, the Change in amplitude response in experiment [22] is -85%; in [23], -1%; in experiment [24], -29%; in experiment [25] it was -52%; in [26] it was -75%. In experiment [19], this compound yielded an IC50 of 600 nM.
